# Laboratory results published in ChEMBL document CHEMBL1629602, “Reconstruction of the phenotypes of methicillin-resistant Staphylococcus aureus by replacement of the staphylococcal cassette chromosome mec with a plasmid-borne copy of Staphylococcus sciuri pbpD gene” (2009).
# Experiments:
# Staphylococcus aureus [1] = assay: Antibacterial activity against chloramphenicol, tetracycline-resistant Staphylococcus aureus COL-S carrying SSpbpD/mecI-mecR1 plasmid; assay type: functional
# Summary of the method: (§1)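 Oxacillin MIC by population analysis: overnight-culture aliquots plated on tryptic soy agar with increasing oxacillin concentrations. CFU counted after 72 h at 30°C.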
# Staphylococcus aureus [2] = assay: Antibacterial activity against oxacillin, chloramphenicol, erythromycin-susceptible and tetracycline-resistant Staphylococcus aureus COL-S with SCCmec excised; assay type: functional; summary of the method: as §1
# Staphylococcus aureus [3] = assay: Antibacterial activity against chloramphenicol-susceptible and oxacillin, erythromycin, tetracycline-resistant Staphylococcus aureus COL
# Staphylococcus aureus [4] = assay: Antibacterial activity against tetracycline-resistant Staphylococcus aureus COL-S carrying SSpbpD plasmid; assay type: functional; summary of the method: as §1
# Staphylococcus aureus [5] = assay: Antibacterial activity against chloramphenicol-resistant Staphylococcus aureus COL carrying mecI-mecR1 plasmid; assay type: functional; summary of the method: as §1
# Staphylococcus aureus [6] = assay: Antibacterial activity against tetracycline-resistant Staphylococcus aureus COL-S carrying SAmecA plasmid; assay type: functional; summary of the method: as §1
# Staphylococcus aureus [7] = assay: Antibacterial activity against chloramphenicol, tetracycline-resistant Staphylococcus aureus COL-S carrying SAmecA/mecI-mecR1 plasmid; assay type: functional; summary of the method: as §1
Structure (SMILES),MIC (Staphylococcus aureus [1]),MIC (Staphylococcus aureus [2]),MIC (Staphylococcus aureus [3]),MIC (Staphylococcus aureus [4]),MIC (Staphylococcus aureus [5]),MIC (Staphylococcus aureus [6]),MIC (Staphylococcus aureus [7])
CO/N=C(\C(=O)N[C@@H]1C(=O)N2C(C(=O)O)=CCS[C@H]12)c1csc(N)n1 [CEFTIZOXIME],12 µg/mL,0.8 µg/mL,800 µg/mL,400 µg/mL,3 µg/mL,800 µg/mL,3 µg/mL
CO/N=C(\C(=O)N[C@@H]1C(=O)N2C(C(=O)O)=C(COC(C)=O)CS[C@H]12)c1csc(N)n1 [CEFOTAXIME],6 µg/mL,0.8 µg/mL,800 µg/mL,200 µg/mL,6 µg/mL,800 µg/mL,6 µg/mL
Cc1onc(-c2ccccc2)c1C(=O)N[C@@H]1C(=O)N2[C@@H]1SC(C)(C)[C@@H]2C(=O)O [OXACILLIN],0.4 µg/mL,0.8 µg/mL,800 µg/mL,400 µg/mL,0.4 µg/mL,400 µg/mL,0.8 µg/mL
N[C@@H]1CONC1=O [CYCLOSERINE],,,1 µg/mL,0.75 µg/mL,,8 µg/mL,
CC1=C(C(=O)O)N2C(=O)[C@@H](NC(=O)[C@H](N)C3=CCC=CC3)[C@H]2SC1 [CEPHRADINE],3 µg/mL,6 µg/mL,400 µg/mL,100 µg/mL,6 µg/mL,400 µg/mL,12 µg/mL
CO[C@@]1(NC(=O)Cc2cccs2)C(=O)N2C(C(=O)O)=C(COC(N)=O)CS[C@@H]21 [CEFOXITIN],1.5 µg/mL,3 µg/mL,800 µg/mL,200 µg/mL,3 µg/mL,400 µg/mL,6 µg/mL
